From ChEMBL document CHEMBL4616671, “Identification of N-Phenyl-7H-pyrrolo[2,3-d]pyrimidin-4-amine Derivatives as Novel, Potent, and Selective NF-κB Inducing Kinase (NIK) Inhibitors for the Treatment of Psoriasis” (J Med Chem, 2020)
Calls of active or inactive are those of the source. The rule behind the calls is not given here.

Columns and labels:
[1] = test system: Mus musculus; assay: (§1) Suppression of epidermal and dermal cell proliferation in C57 mouse model of IMQ-induced psoriasis assessed as reduction in Ki67 expression in back skin psoriatic lesions at 120 mg/kg, ig administered starting from day 3 post IMQ-challenge and measured 2 days post-last dose of IMQ by immunohistochemical analysis relative to control; type: functional; conditions: C57, topical
Method in brief: (§2)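 C57 mice given 5% imiquimod cream on back skin q.d. for seven days. Gavage q.d. at 60 or 120 mg/kg from day 3, n = 6 per group. Back-skin frozen sections (6 µm) stained for Ki67 by IHC. % Ki67+ of total cells quantified and normalized to IMQ-only model group. Two-tailed t-test, mean ± SD.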

[2] = AUC (0 to infinity) in Sprague-Dawley rat at 10 mg/kg, po administered via gavage by LC-MS/MS analysis; type: ADME, organism-based; design: dose 10 mg/kg, time infinity, route oral; conditions: in vivo
Method in brief: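 Single oral gavage in SD rats, 3 per group, as a suspension in saline with 0.5% CMC-Na and 0.2% Tween 80, 1 mg/mL. Plasma protein-precipitated with ACN containing internal standards, then LC-MS/MS. AUC0-∞ by linear trapezoidal rule, noncompartmental analysis. Mean ± SD of three rats.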

[3] = test system: J774; assay: Antiinflammatory activity in mouse J774 cells assessed as reduction in LPS-induced IL-1 beta mRNA level by SYBR green dye-based quantitative PCR analysis; type: functional, cell-based
Method in brief: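 LPS-stimulated J774 macrophages; mRNA quantified by qPCR using 4 µL cDNA plus 16 µL master mix per reaction. Mean ± SD of three biological replicates; significance by two-tailed Student's t-test against the model group.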

[4] = Intrinsic hepatic clearance in human; type: ADME
Method in brief: (§3)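 Scaled from microsomal intrinsic clearance: CLint,in vitro × microsomal protein per g liver × liver weight per kg body weight.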

[5] = test system: Mus musculus; assay: Suppression of IMQ-induced psoriasis in ig dosed C57 mouse assessed as reduction in serum IL-17A level administered once daily starting from day 3 post IMQ-challenge and measured 2 days post-last dose of IMQ by ELISA; type: functional, organism-based
Method in brief: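 IMQ-induced C57 mice (5% cream 7 days; 60 or 120 mg/kg i.g. daily from day 3). Blood collected at end of dosing, held 12 h at 4 °C, centrifuged; serum IL-17A by ELISA. Mean ± SEM.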

[6] = Initial plasma concentration in Sprague-Dawley rat at 1 mg/kg, iv administered as single bolus dose by LC-MS/MS analysis; type: ADME, organism-based
[7] = Intrinsic clearance in rat liver microsomes assessed as per mg of protein incubated for 10 mins followed by potassium phosphate buffer addition and measured after 5 to 60 mins by LC-MS/MS analysis; type: ADME, Microsome; conditions: read-out: CLH
Method in brief: (§4)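 Rat, dog, monkey or human liver microsomes pre-incubated with compound at 37 °C for 10 min; reaction started after pre-warming and stopped at 5, 15, 30, 60 min with chilled quench containing tolbutamide and labetalol. No-cofactor control in 100 mM potassium phosphate for 60 min. LC-MS/MS analysis; first-order fit: k = −slope, T1/2 = 0.693/k, CLint = k/microsomal protein concentration.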

[8] = target: Mitogen-activated protein kinase kinase kinase 14 (Homo sapiens, UniProt Q99558); assay: Inhibition of NIK in human BEAS2B cells assessed as reduction in LPS-induced IL-6 level preincubated for 8 hrs followed by LPS stimulation and measured after 24 hrs by ELISA; type: cell-based
Method in brief: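 BEAS-2B cells were grown in DMEM with 10% FBS, seeded at 5000 cells/well, and cultured 24 h at 37 °C in 5% CO2. Compounds were given at 7 concentrations from 10 μM to 0.014 μM (3 replicate wells), with dexamethasone as positive control. After 8 h, LPS (20 μg/mL solution) was added for 24 h. Supernatant IL-6 was read by human IL-6 ELISA; two biological replicates.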

[9] = AUC (0 to infinity) in Sprague-Dawley rat at 1 mg/kg, iv administered as single bolus dose by LC-MS/MS analysis; type: ADME, organism-based; design: dose 1 mg/kg, time infinity, route intravenous; conditions: in vivo
Method in brief: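 Single IV bolus in SD rats, 3 per group, in DMSO:PEG200:saline 20:20:60 (v/v/v), 0.2 mg/mL. Plasma protein-precipitated with ACN containing internal standards, then quantified by LC-MS/MS. AUC0-∞ from concentration-time profiles by linear trapezoidal rule, noncompartmental analysis. Mean ± SD of three rats.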

[10] = organism: Homo sapiens; assay: Selectivity ratio of IC50 for human Aurora B to IC50 for human NIK
[11] = target: Tyrosine-protein kinase JAK1 (Homo sapiens, UniProt P23458); assay: Inhibition of human JAK1 using poly[Glu:Tyr] (4:1) as substrate in presence of [gamma33P]ATP by hotspot assay
[12] = target: Activated CDC42 kinase 1 (Homo sapiens, UniProt Q07912); assay: Inhibition of human ACK1 using [EAIYAAPFAKKK] as substrate in presence of [gamma33P]ATP by hotspot assay
[13] = Intrinsic hepatic clearance in rat; type: ADME; conditions: in vivo; method in brief: as §3
[14] = test system: Mus musculus; assay: as §1, with “60” for “120”; type: functional; conditions: C57, topical; method in brief: as §2
[15] = Elimination half life in monkey liver microsomes incubated for 10 mins followed by potassium phosphate buffer addition and measured after 5 to 60 mins by LC-MS/MS analysis; type: ADME, Macaca mulatta, Microsome; conditions: rhesus monkey, read-out: beta t1/2; method in brief: as §4
[16] = Half life in Sprague-Dawley rat at 10 mg/kg, po administered via gavage by LC-MS/MS analysis; type: ADME, organism-based; conditions: in vivo
[17] = target: Leucine-rich repeat serine/threonine-protein kinase 2 (Homo sapiens, UniProt Q5S007); assay: Inhibition of human LRRK2 using [RLGRDKYKTLRQIRQ] as substrate in presence of [gamma33P]ATP by hotspot assay
[18] = test system: Mus musculus; assay: Protection against IMQ-induced dermatitis in C57 mouse model of psoriasis assessed as reduction in invasive erythema at 60 to 120 mg/kg, ig administered once daily starting from day 3 post IMQ-challenge and measured 2 days post-last dose of IMQ; type: functional, organism-based
Method in brief: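 C57 mice given 5% imiquimod cream on the back once daily for 7 days; intragastric dosing 60 or 120 mg/kg once daily from day 3 to end, n = 6 per group. Dorsal skin phenotype assessed by imaging.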

[19] = Elimination half life in dog liver microsomes incubated for 10 mins followed by potassium phosphate buffer addition and measured after 5 to 60 mins by LC-MS/MS analysis; type: ADME, Canis lupus familiaris, Microsome; conditions: read-out: beta t1/2; method in brief: as §4
[20] = Intrinsic clearance in monkey liver microsomes assessed as per mg of protein incubated for 10 mins followed by potassium phosphate buffer addition and measured after 5 to 60 mins by LC-MS/MS analysis; type: ADME, Macaca mulatta, Microsome; conditions: rhesus monkey, read-out: CLH; method in brief: as §4
[21] = test system: Mus musculus; assay: Suppression of IMQ-induced psoriasis in C57 mouse assessed as reduction in spleen index at 120 mg/kg, ig administered once daily starting from day 3 post IMQ-challenge and measured 2 days post-last dose of IMQ; type: functional, organism-based
Method in brief: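 IMQ-induced C57 mice (5% cream daily 7 days; i.g. daily from day 3 at the stated dose, n = 6). Spleen weighed per mouse at end of study.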

Activated CDC42 kinase 1, sequence (Q07912 whole entry): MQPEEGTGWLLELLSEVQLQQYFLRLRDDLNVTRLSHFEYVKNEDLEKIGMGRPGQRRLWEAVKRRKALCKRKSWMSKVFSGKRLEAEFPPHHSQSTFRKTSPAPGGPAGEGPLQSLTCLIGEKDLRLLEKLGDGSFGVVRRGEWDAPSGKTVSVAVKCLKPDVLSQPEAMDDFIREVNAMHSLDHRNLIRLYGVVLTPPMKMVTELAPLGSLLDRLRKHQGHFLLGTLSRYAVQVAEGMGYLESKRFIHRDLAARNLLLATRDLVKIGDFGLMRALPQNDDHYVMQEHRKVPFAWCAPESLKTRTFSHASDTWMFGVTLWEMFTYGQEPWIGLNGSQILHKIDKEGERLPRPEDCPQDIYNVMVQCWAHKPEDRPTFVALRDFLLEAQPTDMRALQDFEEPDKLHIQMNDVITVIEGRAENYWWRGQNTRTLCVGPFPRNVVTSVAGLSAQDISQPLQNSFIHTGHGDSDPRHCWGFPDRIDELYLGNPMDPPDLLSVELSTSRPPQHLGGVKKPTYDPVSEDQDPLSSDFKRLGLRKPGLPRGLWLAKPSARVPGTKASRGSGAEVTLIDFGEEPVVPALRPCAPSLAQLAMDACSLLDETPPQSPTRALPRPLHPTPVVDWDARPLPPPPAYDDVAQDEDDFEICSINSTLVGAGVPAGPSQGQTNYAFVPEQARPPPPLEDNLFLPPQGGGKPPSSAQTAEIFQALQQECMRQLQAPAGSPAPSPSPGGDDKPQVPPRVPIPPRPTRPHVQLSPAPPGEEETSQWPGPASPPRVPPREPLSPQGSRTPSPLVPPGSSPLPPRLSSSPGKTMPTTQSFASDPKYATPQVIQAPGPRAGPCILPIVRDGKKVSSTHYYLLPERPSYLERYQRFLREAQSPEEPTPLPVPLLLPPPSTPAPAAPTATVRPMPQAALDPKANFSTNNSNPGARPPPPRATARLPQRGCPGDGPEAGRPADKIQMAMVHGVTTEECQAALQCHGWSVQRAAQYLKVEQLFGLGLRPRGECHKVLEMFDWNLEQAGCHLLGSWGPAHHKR
Tyrosine-protein kinase JAK1, sequence (P23458 whole entry): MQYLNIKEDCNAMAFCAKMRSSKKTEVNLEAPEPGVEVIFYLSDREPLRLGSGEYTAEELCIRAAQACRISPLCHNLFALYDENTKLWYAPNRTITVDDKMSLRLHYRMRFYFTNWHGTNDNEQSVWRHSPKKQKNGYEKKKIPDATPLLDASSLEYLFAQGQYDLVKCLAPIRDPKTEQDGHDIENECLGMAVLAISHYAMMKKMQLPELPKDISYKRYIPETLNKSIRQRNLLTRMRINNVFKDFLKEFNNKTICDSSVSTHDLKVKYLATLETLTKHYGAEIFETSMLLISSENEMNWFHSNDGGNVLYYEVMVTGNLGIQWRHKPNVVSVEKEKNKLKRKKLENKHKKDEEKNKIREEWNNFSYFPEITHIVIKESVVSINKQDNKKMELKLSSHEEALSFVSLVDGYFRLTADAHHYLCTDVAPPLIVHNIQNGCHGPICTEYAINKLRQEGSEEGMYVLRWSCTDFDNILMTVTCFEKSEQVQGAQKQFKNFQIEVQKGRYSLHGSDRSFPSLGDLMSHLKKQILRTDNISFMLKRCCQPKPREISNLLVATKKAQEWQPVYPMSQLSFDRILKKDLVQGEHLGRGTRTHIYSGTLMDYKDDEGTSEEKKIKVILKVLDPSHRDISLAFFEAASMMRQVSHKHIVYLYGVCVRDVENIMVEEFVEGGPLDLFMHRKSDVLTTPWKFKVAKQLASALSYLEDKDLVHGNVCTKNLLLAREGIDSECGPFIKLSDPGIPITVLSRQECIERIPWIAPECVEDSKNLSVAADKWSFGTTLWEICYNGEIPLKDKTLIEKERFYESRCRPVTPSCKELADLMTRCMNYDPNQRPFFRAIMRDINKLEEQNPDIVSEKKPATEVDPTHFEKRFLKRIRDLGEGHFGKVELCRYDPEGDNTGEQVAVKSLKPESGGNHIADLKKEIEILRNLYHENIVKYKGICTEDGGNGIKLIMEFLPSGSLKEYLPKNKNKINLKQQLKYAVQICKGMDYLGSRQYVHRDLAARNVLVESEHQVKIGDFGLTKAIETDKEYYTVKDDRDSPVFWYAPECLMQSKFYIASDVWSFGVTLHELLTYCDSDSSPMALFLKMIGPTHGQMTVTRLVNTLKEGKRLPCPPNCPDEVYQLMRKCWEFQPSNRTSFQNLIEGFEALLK
Leucine-rich repeat serine/threonine-protein kinase 2, sequence (Q5S007 whole entry): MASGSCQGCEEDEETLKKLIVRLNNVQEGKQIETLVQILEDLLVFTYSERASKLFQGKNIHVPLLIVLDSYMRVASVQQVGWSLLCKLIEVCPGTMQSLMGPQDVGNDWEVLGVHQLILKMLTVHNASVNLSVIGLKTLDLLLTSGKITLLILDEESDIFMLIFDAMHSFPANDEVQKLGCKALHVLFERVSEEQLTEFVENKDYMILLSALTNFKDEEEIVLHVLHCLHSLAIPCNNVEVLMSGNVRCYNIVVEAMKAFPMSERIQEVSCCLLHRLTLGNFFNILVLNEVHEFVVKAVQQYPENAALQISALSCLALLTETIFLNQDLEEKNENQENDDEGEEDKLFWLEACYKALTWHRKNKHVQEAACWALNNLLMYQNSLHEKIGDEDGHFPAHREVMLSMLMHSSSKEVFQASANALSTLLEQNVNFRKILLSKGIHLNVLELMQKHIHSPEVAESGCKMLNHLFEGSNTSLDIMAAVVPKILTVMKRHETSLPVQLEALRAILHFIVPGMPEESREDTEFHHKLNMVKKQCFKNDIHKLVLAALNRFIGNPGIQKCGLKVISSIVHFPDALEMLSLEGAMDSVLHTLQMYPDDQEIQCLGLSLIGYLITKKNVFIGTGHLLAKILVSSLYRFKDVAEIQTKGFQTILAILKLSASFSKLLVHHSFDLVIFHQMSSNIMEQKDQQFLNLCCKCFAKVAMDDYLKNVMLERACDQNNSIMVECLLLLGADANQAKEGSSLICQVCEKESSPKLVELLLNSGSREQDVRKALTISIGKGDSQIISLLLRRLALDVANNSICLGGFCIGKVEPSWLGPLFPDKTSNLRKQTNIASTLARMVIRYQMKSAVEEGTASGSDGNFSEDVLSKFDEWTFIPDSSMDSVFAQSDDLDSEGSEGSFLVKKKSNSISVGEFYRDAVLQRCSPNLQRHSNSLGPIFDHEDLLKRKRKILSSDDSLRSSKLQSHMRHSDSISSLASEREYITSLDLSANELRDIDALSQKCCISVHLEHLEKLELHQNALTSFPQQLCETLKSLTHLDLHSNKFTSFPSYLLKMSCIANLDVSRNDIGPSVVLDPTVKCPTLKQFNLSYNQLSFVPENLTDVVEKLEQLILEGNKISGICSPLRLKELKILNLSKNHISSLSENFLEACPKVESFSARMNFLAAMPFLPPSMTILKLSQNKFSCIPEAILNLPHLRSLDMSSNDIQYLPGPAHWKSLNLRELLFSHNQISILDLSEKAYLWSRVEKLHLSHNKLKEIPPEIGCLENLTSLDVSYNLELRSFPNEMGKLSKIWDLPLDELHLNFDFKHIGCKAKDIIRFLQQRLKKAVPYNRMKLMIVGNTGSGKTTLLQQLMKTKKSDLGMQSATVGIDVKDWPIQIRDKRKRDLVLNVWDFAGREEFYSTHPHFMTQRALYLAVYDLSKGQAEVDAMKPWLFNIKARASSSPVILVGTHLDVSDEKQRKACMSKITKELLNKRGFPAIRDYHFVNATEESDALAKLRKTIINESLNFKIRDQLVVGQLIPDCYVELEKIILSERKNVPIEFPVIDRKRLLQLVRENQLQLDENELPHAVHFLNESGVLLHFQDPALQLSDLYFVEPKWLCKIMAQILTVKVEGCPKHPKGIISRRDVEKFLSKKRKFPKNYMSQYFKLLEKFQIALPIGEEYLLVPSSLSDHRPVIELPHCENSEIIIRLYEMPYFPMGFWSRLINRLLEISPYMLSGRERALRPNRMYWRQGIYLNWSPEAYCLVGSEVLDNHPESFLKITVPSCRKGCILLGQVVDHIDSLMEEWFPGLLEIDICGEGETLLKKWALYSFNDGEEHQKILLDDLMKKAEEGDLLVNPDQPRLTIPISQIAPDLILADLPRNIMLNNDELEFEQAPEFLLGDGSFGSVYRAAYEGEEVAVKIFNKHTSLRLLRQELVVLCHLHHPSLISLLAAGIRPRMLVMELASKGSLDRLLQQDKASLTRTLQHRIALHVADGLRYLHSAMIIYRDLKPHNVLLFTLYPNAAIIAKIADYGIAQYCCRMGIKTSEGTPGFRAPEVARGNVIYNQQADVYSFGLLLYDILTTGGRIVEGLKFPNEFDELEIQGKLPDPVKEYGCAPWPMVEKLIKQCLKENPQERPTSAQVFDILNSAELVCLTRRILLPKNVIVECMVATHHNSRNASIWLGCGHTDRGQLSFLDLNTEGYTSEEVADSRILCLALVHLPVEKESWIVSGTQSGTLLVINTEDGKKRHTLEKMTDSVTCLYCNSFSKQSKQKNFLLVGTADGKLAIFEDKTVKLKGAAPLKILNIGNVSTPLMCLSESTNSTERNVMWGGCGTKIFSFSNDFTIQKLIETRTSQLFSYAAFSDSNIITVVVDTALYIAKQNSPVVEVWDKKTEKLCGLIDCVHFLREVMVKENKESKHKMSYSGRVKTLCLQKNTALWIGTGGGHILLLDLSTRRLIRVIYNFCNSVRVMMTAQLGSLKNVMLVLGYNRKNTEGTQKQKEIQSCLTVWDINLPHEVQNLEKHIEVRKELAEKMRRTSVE

CC(O)(C#Cc1ccc(N2CCOCC2)c(Nc2ncnc3[nH]ccc23)c1)c1nccs1 (racemic)
inhibition in vivo at 120 mg/kg [1]: 83% | AUC(0-inf) [2]: 2680 ng·h/mL | Activity [3]: Active | CLH [4]: 30.6 mL/min/kg | inhibition [5]: Dose-dependent effect | C0 [6]: 377 ng/mL | microsomal CLint [7]: 45 µL/min/mg | inhibition [8]: Dose-dependent effect | AUC(0-inf) [9]: 419 ng·h/mL | Ratio IC50 [10]: 4 to 20 | IC50 [11]: 183 nM | IC50 [12]: 192 nM | CLH [13]: 81 mL/min/kg | inhibition in vivo at 60 mg/kg [14]: 55% | half-life [15]: 18 min | half-life [16]: 83.4 min | IC50 [17]: 94.6 nM | Activity [18]: Active | half-life [19]: 32.4 min | microsomal CLint [20]: 76.8 µL/min/mg | inhibition [21]: Active
